The record followed here is ChEMBL document CHEMBL1949586, “Conicasterol E, a small heterodimer partner sparing farnesoid X receptor modulator endowed with a pregnane X receptor agonistic activity, from the marine sponge Theonella swinhoei” (J Med Chem, 2012).

Holding throughout (type): functional, cell-based
Data set [1] deals with T1, Bile acid receptor (Homo sapiens) (UniProt Q96RI1).
T1 sequence (whole entry): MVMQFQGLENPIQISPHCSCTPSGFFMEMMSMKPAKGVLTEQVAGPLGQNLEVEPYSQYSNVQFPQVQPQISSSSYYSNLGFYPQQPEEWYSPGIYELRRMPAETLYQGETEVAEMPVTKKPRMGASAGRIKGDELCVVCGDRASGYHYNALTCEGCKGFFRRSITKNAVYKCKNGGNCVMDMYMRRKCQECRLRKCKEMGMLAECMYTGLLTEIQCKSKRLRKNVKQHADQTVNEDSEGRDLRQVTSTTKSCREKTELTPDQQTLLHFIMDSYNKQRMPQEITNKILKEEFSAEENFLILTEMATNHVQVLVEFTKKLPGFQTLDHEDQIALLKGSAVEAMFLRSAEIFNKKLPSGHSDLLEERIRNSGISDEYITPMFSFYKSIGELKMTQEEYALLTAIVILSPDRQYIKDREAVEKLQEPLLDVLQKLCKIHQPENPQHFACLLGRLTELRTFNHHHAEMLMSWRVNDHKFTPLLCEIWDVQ
In words: Agonist activity at FXR expressed in human HepG2 cells assessed as increase in OSTalpha mRNA level at 10 uM by RT-PCR analysis. Put shortly: (§1)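 HepG2 cells exposed to 10 μM test agent, alone or with 10 μM CDCA. mRNA was measured by SYBR Green real-time PCR with 50 ng template and 0.2 μM of each primer. Cycling was 95 °C 2 min, then 40 cycles of 95/55/72 °C. Reactions ran in triplicate. CT was normalised to GAPDH, and ΔΔCT was taken against untreated cells. Four experiments were run.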

In data set [2] the target is T1, Bile acid receptor (Homo sapiens). Put plainly: Antagonist activity at FXR expressed in human HepG2 cells assessed as inhibition of 6-ECDCA-mediated transactivation at 50 uM after 48 hrs by luciferase reporter gene assay. Summed up: (§2)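 The FXR/RXR/hsp27-luciferase HepG2 transfection system was used, with test agent co-administered alongside 6-ECDCA. Stimulation was 18 h, starting 48 h after transfection. Luciferase was normalised to β-galactosidase.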

The target is the same in data set [3]. Put plainly: Antagonist activity at FXR expressed in human HepG2 cells assessed as inhibition of CDCA-mediated transactivation at 10 uM after 48 hrs by luciferase reporter gene assay. Summed up:
(§3)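 Antagonism was tested in the FXR transactivation system: HepG2 cells transfected with FXR, RXR, β-gal and the hsp27 IR1-luciferase reporter. Cells were stimulated 48 h after transfection for 18 h with 10 μM CDCA plus test agent. Luciferase was normalised to β-gal. Four experiments were run.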

The target of data set [4] is T2, Nuclear receptor subfamily 1 group I member 2 (Homo sapiens, UniProt O75469).
T2 sequence (O75469 whole entry): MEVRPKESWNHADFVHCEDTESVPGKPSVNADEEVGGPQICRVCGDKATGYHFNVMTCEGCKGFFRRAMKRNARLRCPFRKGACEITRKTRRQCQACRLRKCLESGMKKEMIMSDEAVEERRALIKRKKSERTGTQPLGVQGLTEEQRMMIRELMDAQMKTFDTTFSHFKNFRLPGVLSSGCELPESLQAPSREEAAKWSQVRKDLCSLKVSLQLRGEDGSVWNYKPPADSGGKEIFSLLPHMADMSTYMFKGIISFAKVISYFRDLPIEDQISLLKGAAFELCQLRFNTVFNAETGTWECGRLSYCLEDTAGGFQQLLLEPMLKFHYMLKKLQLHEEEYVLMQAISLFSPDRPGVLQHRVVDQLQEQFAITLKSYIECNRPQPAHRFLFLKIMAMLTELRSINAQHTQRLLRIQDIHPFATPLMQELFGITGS
Put plainly: Agonist activity at PXR expressed in human HepG2 cells assessed as transactivation […] by luciferase reporter gene assay.

Data set [5] has as its target T1, Bile acid receptor (Homo sapiens). In words: Agonist activity at FXR expressed in human HepG2 cells assessed as increase in CYP7A1 mRNA level at 10 uM by RT-PCR analysis relative to control. Summed up: as §1
Data set [6] has the same target. In words: Agonist activity at FXR expressed in human HepG2 cells at 50 uM after 48 hrs by luciferase reporter gene based transactivation assay. Summed up: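 HepG2 cells (5 × 10⁵/well) were transfected using Fugene HD with pSG5-FXR, pSG5-RXR, pCMV-β-gal and the p(hsp27)-TK-LUC reporter (IR1 element). Cells were stimulated 48 h post-transfection for 18 h. Luciferase from lysates was normalised to β-galactosidase activity. Four experiments were run.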

For data set [7] the target is unchanged. Put plainly: Agonist activity at FXR expressed in human HepG2 cells assessed as effect on SHP mRNA level at 10 uM by RT-PCR analysis. Summed up:
as §1

Data set [8] shares this target. Put plainly: Antagonist activity at FXR expressed in human HepG2 cells assessed as inhibition of 6-ECDCA-mediated transactivation at 10 uM after 48 hrs by luciferase reporter gene assay. Summed up: as §2
The target is the same in data set [9]. In words: Antagonist activity at FXR expressed in human HepG2 cells assessed as inhibition of CDCA-mediated transactivation at 50 uM after 48 hrs by luciferase reporter gene assay. Summed up: as §3
In general terms: In a reporter assay the amount or activity of a reporter protein is the signal.

Data set [10] addresses T2, Nuclear receptor subfamily 1 group I member 2. In words: Antagonist activity at PXR expressed in human HepG2 cells assessed as inhibition of rifaximin-induced CYP3A4 mRNA expression at 50 uM by RT-PCR analysis. The note with it: hepg2, 50 µM.
Data set [11] has as its target T1, Bile acid receptor (Homo sapiens). Put plainly: Agonist activity at FXR expressed in human HepG2 cells assessed as increase in BSEP mRNA level at 10 uM by RT-PCR analysis. Put shortly:
as §1

The source made the active and inactive calls. The rule behind the calls is not given here.

On to `C=C1[C@@H](O)CC[C@@]2(C)[C@H]1C[C@@H](O)C1=C3[C@H](O)C[C@H]([C@H](C)CC[C@@H](C)C(C)C)[C@@]3(C)CC[C@@H]12` [CONICASTEROL E], for which the outcome in data set [1], in data set [6] and in data set [11] was Active. The inhibition entry in data set [2], in [3], in data set [8] and in data set [9] was “inactive” each time. For the same compound, in [4], the outcome was Active. The fold change (FC) in data set [5] stood at 2. The result in data set [7] was inactive. The “inhibition (INH)” value in data set [10] is listed as “Not Active”.
Turning to `CO[C@H]1/C=C/O[C@@]2(C)Oc3c(C)c(O)c4c(O)c(c5c(nc6cc(C)ccn65)c4c3C2=O)NC(=O)/C(C)=C\C=C\[C@H](C)[C@H](O)[C@@H](C)[C@@H](O)[C@@H](C)[C@H](OC(C)=O)[C@@H]1C` [RIFAXIMIN], in [4], the outcome was Active.
